Experimental data reported in ChEMBL document CHEMBL1938299, “Quinolinone-based agonists of S1P₁: use of a N-scan SAR strategy to optimize in vitro and in vivo activity” (Bioorg Med Chem Lett, 2012).
Values after ≈ are worked out from the molar mass of the structure shown.

Experiments:
[1] = molecular target: T1, Sphingosine 1-phosphate receptor 1 (Homo sapiens, UniProt P21453); assay: Agonist activity at human S1P1 receptor expressed in human U2OS cells co-expressing eGFP assessed as receptor internalization into cytoplasm using Hoechst dye staining relative to 1-(4-(6-benzylbenzofuran-2-yl)-3- fluorobenzyl)azetidine-3-carboxylic acid; format: functional, cell-based
T1 sequence (P21453 whole entry): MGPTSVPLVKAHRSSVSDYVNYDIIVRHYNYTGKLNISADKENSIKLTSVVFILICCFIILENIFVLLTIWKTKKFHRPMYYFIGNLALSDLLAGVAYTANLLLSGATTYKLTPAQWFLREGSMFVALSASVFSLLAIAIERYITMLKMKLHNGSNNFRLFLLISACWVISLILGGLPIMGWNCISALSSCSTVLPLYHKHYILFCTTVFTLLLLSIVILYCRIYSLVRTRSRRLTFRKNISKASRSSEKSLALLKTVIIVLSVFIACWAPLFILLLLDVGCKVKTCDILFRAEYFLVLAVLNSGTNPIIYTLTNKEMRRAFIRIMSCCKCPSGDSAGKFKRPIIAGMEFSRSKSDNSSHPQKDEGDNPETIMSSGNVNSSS

[2] = molecular target: T2, Sphingosine 1-phosphate receptor 3 (Homo sapiens, UniProt Q99500); assay: Agonist activity at human S1P3 receptor expressed in CHO-K1 cells co-expressing Gq/i5 G-protein assessed as calcium mobilization by FLIPR assay relative to S1P; format: functional, cell-based
T2 sequence (Q99500 whole entry): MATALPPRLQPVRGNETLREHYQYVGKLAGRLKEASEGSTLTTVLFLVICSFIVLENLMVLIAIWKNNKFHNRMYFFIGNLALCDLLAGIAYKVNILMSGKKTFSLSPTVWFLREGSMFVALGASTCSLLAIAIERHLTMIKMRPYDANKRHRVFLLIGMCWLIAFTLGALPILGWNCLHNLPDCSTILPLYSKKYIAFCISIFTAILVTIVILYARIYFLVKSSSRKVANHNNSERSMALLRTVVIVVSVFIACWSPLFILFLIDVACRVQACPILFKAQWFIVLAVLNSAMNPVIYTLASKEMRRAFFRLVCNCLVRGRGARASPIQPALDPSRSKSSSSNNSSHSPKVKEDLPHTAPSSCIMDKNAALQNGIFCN
How it was run: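 Ca2+ mobilization in CHO-K1 cells expressing hS1P3 and a chimeric Gq/i5 G-protein. Efficacy expressed as % relative to S1P; compounds not reaching >10% of control activity reported as greater than the highest concentration tested.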

[3] = molecular target: T1, Sphingosine 1-phosphate receptor 1; assay: Agonist activity at human S1P1 receptor expressed in human U2OS cells co-expressing eGFP assessed as receptor internalization into cytoplasm using Hoechst dye staining; format: functional, cell-based
[4] = molecular target: T2, Sphingosine 1-phosphate receptor 3; assay: Agonist activity at human S1P3 receptor expressed in CHO-K1 cells co-expressing Gq/i5 G-protein assessed as calcium mobilization by FLIPR assay; format: functional, cell-based
[5] = Intrinsic clearance in rat liver microsomes assessed per mg of protein after 30 mins; format: ADME, Microsome; conditions: read-out: CLH
How it was run: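 Test compound incubated with rat liver microsomes for 30 min. Percent turnover measured and used to estimate intrinsic clearance.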

[6] = Apparent permeability of the compound in pig LLC-PK1 cells; format: ADME, cell-based, Sus scrofa
How it was run: (§1)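 LLC-PK1 porcine proximal tubule cell monolayers; apparent permeability (Papp) of test compound through the cells measured, along with efflux ratio.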

[7] = Efflux ratio of permeability in pig LLC-PK1 cells; format: ADME, cell-based, Sus scrofa; how it was run: as §1
Rattus norvegicus [8] = assay: Immunosuppressive activity in Lewis rat assessed as reduction in circulating peripheral lymphocyte count at 1 mg/kg, po after 24 hrs relative to control; format: functional; set-up: scale not given: the % may be the effect or the level left
How it was run: (§2)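 Female Lewis rats (N = 5/group) given a single oral dose (0.30, 1.0 or 3.0 mg/kg) in 20% Captisol or HPBCD, 1% HPMC, 1% Pluronic F68, pH 2.0 with MSA. At 24 h, blood lymphocytes were counted as percent of vehicle control and total plasma compound measured. Significance by ANOVA/Dunnett's test versus vehicle.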

[9] = Plasma concentration in Lewis rat at 1 mg/kg, po after 24 hrs; format: ADME, organism-based; set-up: dose 1 mg/kg, route oral; how it was run: as §2
[10] = Solubility of the compound in simulated intestinal fluid at pH 7.4; format: physicochemical
How it was run: (§3)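 Compound solubility measured separately in 0.010 M aqueous HCl, in PBS at pH 7.4, and in simulated intestinal fluid.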

[11] = Solubility of the compound in 0.010 M aqueous hydrogen chloride at pH 7.4; format: physicochemical; conditions: in the assay text read “hydrogen chloride” for “hydrogen chloride at pH 7.4”; how it was run: as §3
[12] = Solubility of the compound in phosphate-buffered saline at pH 7.4; format: physicochemical; how it was run: as §3
[13] = Half life in Sprague-Dawley rat at 1 mg/kg, iv; format: ADME, organism-based; set-up: dose 1 mg/kg, route intravenous; conditions: in vivo
How it was run: (§4)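 Single intravenous dose of 1 mg/kg in DMSO vehicle to male Sprague–Dawley rats (N = 3/group). Clearance, steady-state volume of distribution and half-life were determined from plasma levels.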

[14] = AUC (0 to 24 hrs) in Sprague-Dawley rat at 100 mg/kg, po; format: ADME, organism-based; set-up: time < 24 hr, dose 100 mg/kg, route oral; conditions: plasma
Rattus norvegicus [15] = assay: Immunosuppressive activity in po dosed Lewis rat assessed as reduction in circulating peripheral lymphocyte count after 24 hrs; format: functional, organism-based; how it was run: as §2
[16] = AUC (0 to 24 hrs) in Sprague-Dawley rat at 3 mg/kg, po; format: ADME, organism-based, Plasma; set-up: time < 24 hr, dose 3 mg/kg, route oral; conditions: Sprague-Dawley, plasma
[17] = Volume of distribution at steady state in Sprague-Dawley rat at 1 mg/kg, iv; format: ADME, organism-based; set-up: dose 1 mg/kg, route intravenous; conditions: in vivo, read-out: Vdss; how it was run: as §4
[18] = Plasma concentration in Lewis rat at 3 mg/kg, po after 24 hrs; format: ADME, organism-based; set-up: dose 3 mg/kg, route oral; how it was run: as §2
[19] = Plasma protein binding in rat; format: ADME, cell-free; conditions: read-out: PPB (converted)
How it was run: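 Rat plasma protein binding measured in vitro, with bound and free compound separated by ultracentrifugation; reported as percent bound.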

[20] = Plasma concentration in Lewis rat at 0.3 mg/kg, po after 24 hrs; format: ADME, organism-based; set-up: dose 0.3 mg/kg, route oral; how it was run: as §2
Rattus norvegicus [21] = assay: Immunosuppressive activity in Lewis rat assessed as reduction in circulating peripheral lymphocyte count at 3 mg/kg, po after 24 hrs relative to control; format: functional; set-up: scale not given: the % may be the effect or the level left; how it was run: as §2
[22] = Oral bioavailability in Sprague-Dawley rat at 3 mg/kg; format: ADME, organism-based; conditions: Sprague-Dawley, in vivo
How it was run: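 Bioavailability in male Sprague–Dawley rats (N = 3/group), calculated from AUC0–∞ values obtained after a 1 mg/kg iv dose (DMSO vehicle) and a 3 mg/kg po dose (20% Captisol, 1% HPMC, 1% pluronic F68, pH 2.0 with MSA).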

Rattus norvegicus [23] = assay: Ratio of AUC (0 to 24 hrs) at 100 mg/kg, po to AUC (0 to 24 hrs) at 3 mg/kg, po in Sprague-Dawley rat; format: ADME, organism-based; conditions: in vivo
How it was run: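 Male Sprague–Dawley rats (N = 3/group) each received a single oral dose of 3 or 100 mg/kg, in 20% Captisol, 1% HPMC, 1% Pluronic F68, adjusted to pH 2.0 with MSA.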

[24] = Clearance in Sprague-Dawley rat at 1 mg/kg, iv; format: ADME, organism-based; set-up: dose 1 mg/kg, route intravenous; conditions: Sprague-Dawley, in vivo; how it was run: as §4
Rattus norvegicus [25] = assay: Immunosuppressive activity in Lewis rat assessed as reduction in circulating peripheral lymphocyte count at 30 mg/kg, po after 24 hrs relative to control; format: functional; set-up: scale not given: the % may be the effect or the level left
[26] = Plasma concentration in Lewis rat at 30 mg/kg, po after 24 hrs; format: ADME, organism-based; set-up: dose 30 mg/kg, route oral

SMILES | Efficacy [1] [%] | EC50 [3] [µM] | EC50 [4] [µM] | microsomal CLint [5] [µL/min/mg] | Papp [6] [nm/s] | efflux ratio [7] | concentration at 24 h [9] [µg/mL] | solubility [10] [µg/mL] | solubility [11] [µg/mL] | solubility [12] [µg/mL] | Activity (Rattus norvegicus [8]) [%] | also measured
CCCCCCCCc1ccc(CCC(N)(CO)CO)cc1 | 115 | – | – | – | – | – | – | – | – | – | – | –
CCCCCCCCc1ccc(CC[C@](N)(CO)COP(=O)(O)O)cc1 | – | – | – | – | – | – | – | – | – | – | – | Efficacy [2]: 35%
Cn1cc(C(=O)Nc2ccc(-c3ccccn3)c(C(F)(F)F)n2)c(=O)c2cnccc21 | 130 | 0.21 | > 2.5 | < 14 | 150 | 1 | 0.14 | 5.8 (≈ 13.6 µM) | > 200 | 3 (≈ 7.05 µM) | -32 | –
Cn1cc(C(=O)Nc2ccc(-c3ccccc3)c(C(F)(F)F)c2)c(=O)c2ccccc21 | 110 | 0.07 | 1.5 | < 14 | 12 | 0.4 | 0.018 | 11 (≈ 26 µM) | 1.3 (≈ 3.08 µM) | < 1 | -3 | half-life [13]: 15 h; AUC(0-t) at 24 h [14]: 5.8 µg·h/mL; Activity (Rattus norvegicus [15]): Dose-dependent effect; AUC(0-t) at 24 h [16]: 1.2 µg·h/mL; Vd [17]: 11 L/kg; concentration at 24 h [18]: 0.048 µg/mL; fraction unbound [19]: 0.03; concentration at 24 h [20]: 0.0055 µg/mL; Activity (Rattus norvegicus [21]): -51%; bioavailability [22]: 60%; Ratio AUC (Rattus norvegicus [23]): 4.7; Efficacy [2]: 92%; clearance [24]: 0.93 L/h/kg
Cn1cc(C(=O)Nc2ccc(-c3ccccc3)c(C(F)(F)F)n2)c(=O)c2ccccc21 | 120 | 0.042 | > 2.5 | < 14 | < 10 | – | 0.0013 | 2.3 (≈ 5.43 µM) | < 1 | < 1 | 7 | –
FC(F)(F)c1cccc(-c2noc(-c3cc(-c4ccccc4)c(C(F)(F)F)s3)n2)c1 | 86 | – | > 25 | – | – | – | – | – | – | – | – | Activity (Rattus norvegicus [25]): -66%; concentration at 24 h [26]: 1.1 µg/mL
Cn1cc(C(=O)Nc2ccc(-c3cccnc3)c(C(F)(F)F)c2)c(=O)c2ccccc21 | 110 | 0.31 | > 2.5 | 18 | 180 | 1.6 | – | 6.7 (≈ 15.8 µM) | 23 (≈ 54.3 µM) | < 1 | – | –

Continued, in another order:

Efficacy [1] [%] | EC50 [3] [µM] | EC50 [4] [µM] | microsomal CLint [5] [µL/min/mg] | Papp [6] [nm/s] | efflux ratio [7] | concentration at 24 h [9] [µg/mL] | solubility [10] [µg/mL] | solubility [11] [µg/mL] | solubility [12] [µg/mL] | SMILES | Activity (Rattus norvegicus [8]) [%] | also measured
59 | 1.1 | > 2.5 | < 14 | < 10 | – | – | – | – | – | Cn1cc(C(=O)Nc2cc(C(F)(F)F)c(-c3ccccc3)cn2)c(=O)c2ccccc21 | – | –
110 | 0.06 | > 2.5 | < 14 | 110 | 0.8 | 0.0051 | 5.2 (≈ 12.3 µM) | 12 (≈ 28.3 µM) | < 1 | Cn1cc(C(=O)Nc2ccc(-c3ccccn3)c(C(F)(F)F)c2)c(=O)c2ccccc21 | 25 | –
120 | 0.02 | > 2.5 | < 14 | 67 | 1 | 0.13 | 10 (≈ 23.6 µM) | < 1 | 2.4 (≈ 5.66 µM) | Cn1cc(C(=O)Nc2ccc(-c3ccccc3)c(C(F)(F)F)n2)c(=O)c2cnccc21 | -67 | half-life [13]: 24 h; AUC(0-t) at 24 h [14]: 130 µg·h/mL; Activity (Rattus norvegicus [15]): Dose-dependent effect; AUC(0-t) at 24 h [16]: 12 µg·h/mL; Vd [17]: 5.1 L/kg; concentration at 24 h [18]: 0.64 µg/mL; fraction unbound [19]: 0.02; concentration at 24 h [20]: 0.047 µg/mL; Activity (Rattus norvegicus [21]): -76%; bioavailability [22]: 110%; Ratio AUC (Rattus norvegicus [23]): 11; clearance [24]: 0.15 L/h/kg
